pIC50: −log10 of the molar value. In brackets after ≈: the same amount, converted by molar mass.
What was measured:
[1] = Cytotoxicity against mouse RAW264.7 cells assessed as reduction in cell viability at 100 uM after 72 hrs by MTT assay; format: cell-based; conditions: read-out: INH
How it was run: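 RAW 264.7 mouse macrophages exposed to compound at 100 µM for 72 h. Viability measured by MTT conversion to formazan, with absorbance at 560 nm after 10 min incubation. Reported as percent inhibition.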

[2] = biological target: DNA gyrase subunit A/DNA gyrase subunit B (Mycobacterium tuberculosis (strain ATCC 25618 / H37Rv), UniProt P9WG45+P9WG47); assay: Inhibition of Mycobacterium tuberculosis DNA gyrase using relaxed pBR322 as substrate after 30 mins by supercoiling assay
Sequence of DNA gyrase subunit A/DNA gyrase subunit B (P9WG45 whole entry): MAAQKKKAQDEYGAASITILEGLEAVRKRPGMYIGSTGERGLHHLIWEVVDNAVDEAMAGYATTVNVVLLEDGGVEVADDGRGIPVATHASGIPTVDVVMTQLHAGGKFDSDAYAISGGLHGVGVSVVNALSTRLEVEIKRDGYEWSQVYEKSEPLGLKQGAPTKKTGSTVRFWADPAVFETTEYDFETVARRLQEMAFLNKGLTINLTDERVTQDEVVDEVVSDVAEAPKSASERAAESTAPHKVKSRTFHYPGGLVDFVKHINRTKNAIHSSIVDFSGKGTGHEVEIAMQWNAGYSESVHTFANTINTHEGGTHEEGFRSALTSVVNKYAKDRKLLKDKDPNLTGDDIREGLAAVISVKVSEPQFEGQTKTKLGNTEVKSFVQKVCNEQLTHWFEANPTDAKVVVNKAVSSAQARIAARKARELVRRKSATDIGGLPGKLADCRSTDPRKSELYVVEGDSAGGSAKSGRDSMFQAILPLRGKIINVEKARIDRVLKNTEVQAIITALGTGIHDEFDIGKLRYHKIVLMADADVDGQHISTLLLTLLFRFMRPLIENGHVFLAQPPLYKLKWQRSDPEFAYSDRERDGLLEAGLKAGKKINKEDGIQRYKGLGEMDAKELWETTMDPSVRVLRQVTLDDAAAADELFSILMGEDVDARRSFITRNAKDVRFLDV
Sequence of DNA gyrase subunit A/DNA gyrase subunit B (P9WG47 whole entry): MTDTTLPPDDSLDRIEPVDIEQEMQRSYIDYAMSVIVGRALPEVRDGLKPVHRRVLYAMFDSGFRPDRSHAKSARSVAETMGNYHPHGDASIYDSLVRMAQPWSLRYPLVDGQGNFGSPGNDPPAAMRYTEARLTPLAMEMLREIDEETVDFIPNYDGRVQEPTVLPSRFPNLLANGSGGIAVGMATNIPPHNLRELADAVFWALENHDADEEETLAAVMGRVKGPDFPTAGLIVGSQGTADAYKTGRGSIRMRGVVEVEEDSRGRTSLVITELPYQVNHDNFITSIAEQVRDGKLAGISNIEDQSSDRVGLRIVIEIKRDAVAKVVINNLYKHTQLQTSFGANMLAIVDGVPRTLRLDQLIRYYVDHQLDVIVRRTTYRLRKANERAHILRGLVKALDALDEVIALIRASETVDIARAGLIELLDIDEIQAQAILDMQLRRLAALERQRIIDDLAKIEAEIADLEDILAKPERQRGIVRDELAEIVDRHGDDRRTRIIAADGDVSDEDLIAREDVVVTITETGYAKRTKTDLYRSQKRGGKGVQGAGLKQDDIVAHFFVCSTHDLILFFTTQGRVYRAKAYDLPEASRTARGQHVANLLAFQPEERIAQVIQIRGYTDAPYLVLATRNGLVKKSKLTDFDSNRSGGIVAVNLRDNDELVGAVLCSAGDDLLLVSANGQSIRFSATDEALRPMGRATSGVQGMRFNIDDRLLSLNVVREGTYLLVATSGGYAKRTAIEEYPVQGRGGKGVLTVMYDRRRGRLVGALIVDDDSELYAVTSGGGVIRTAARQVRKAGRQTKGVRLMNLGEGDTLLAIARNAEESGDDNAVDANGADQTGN

[3] = test system: Mycobacterium tuberculosis; assay: Antimicrobial activity against Mycobacterium tuberculosis H37Rv after 7 days by MABA assay; format: functional; conditions: 168 h
How it was run: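 M. tuberculosis H37Rv inoculum from fresh LJ medium, resuspended in 7H9 broth (0.1% casitone, 0.5% glycerol, OADC), adjusted to McFarland No. 1 and diluted 1:20. Serial two-fold drug dilutions in 7H9-S. Drug-free and sterile controls. Incubated 7 days at 37 °C, then Alamar blue added and plates re-incubated overnight. MIC = lowest concentration preventing the blue-to-pink change.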

DNA gyrase subunit B = DNA gyrase subunit B (Mycobacterium smegmatis, UniProt P0C559); assay: Inhibition of purified Mycobacterium smegmatis GyrB at 50 to 100 uM after 100 mins by ATPase assay; design: species or system Mycolicibacterium smegmatis
Sequence of DNA gyrase subunit B (P0C559 whole entry): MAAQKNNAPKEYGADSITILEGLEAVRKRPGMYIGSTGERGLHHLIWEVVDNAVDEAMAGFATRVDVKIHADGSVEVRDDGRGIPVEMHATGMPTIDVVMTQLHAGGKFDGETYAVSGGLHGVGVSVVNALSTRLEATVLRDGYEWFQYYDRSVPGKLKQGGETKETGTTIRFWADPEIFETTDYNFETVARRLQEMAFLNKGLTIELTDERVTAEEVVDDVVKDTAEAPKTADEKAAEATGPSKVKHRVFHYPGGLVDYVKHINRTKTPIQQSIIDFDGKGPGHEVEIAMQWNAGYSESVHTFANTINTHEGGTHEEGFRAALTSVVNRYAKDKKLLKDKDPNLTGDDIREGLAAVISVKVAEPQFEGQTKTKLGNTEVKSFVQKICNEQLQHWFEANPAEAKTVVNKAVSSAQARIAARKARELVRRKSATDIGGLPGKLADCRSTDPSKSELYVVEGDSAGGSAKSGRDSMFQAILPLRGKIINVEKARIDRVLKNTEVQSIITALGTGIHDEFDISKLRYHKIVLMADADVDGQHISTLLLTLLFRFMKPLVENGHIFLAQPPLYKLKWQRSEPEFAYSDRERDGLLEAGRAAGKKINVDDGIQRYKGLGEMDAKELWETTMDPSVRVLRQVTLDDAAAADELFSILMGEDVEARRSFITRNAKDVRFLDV

[4] = biological target: DNA gyrase subunit B (Mycobacterium smegmatis) (UniProt P0C559); assay: Inhibition of purified Mycobacterium smegmatis GyrB ATPase activity at 50 to 100 uM after 100 mins by ATPase assay; conditions: Mycolicibacterium smegmatis
Sequence of DNA gyrase subunit B (Mycobacterium smegmatis) (P0C559 2-675 limits assumed): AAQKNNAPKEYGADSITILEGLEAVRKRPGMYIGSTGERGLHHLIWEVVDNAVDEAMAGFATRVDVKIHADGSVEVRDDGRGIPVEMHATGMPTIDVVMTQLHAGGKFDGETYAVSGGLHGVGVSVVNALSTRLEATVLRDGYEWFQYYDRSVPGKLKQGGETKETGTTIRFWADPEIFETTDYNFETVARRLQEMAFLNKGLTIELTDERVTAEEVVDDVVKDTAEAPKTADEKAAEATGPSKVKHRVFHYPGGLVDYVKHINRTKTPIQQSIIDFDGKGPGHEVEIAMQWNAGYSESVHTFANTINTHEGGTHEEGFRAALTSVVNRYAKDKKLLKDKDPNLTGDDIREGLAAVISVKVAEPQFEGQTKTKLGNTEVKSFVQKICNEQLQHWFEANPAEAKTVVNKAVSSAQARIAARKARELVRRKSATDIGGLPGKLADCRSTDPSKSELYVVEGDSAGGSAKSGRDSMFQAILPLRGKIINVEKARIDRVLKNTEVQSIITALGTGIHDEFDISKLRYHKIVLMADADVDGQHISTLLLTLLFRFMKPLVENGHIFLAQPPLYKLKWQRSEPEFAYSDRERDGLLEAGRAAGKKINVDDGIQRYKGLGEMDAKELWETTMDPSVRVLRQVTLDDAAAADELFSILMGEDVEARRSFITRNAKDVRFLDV
How it was run: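 M. smegmatis GyrB expressed in BL21(DE3)pLysS, IPTG-induced (0.1 mM final), then Ni-NTA purified. Started with MgCl2, 100 min at room temperature. Released phosphate read at 635 nm.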

[5] = biological target: DNA gyrase subunit A/DNA gyrase subunit B (Mycobacterium tuberculosis (strain ATCC 25618 / H37Rv)) (UniProt P9WG45+P9WG47); assay: Binding affinity to Mycobacterium tuberculosis DNA gyrase by differential scanning fluorimetry
How it was run: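 Thermal shift assay with native GyrB protein. Reaction of 15 µL: assay buffer (50 mM Tris pH 7.4, 1 mM EDTA, 5 mM DTT), GyrB protein (1.5 mg/mL) and Sypro orange dye (1:100). Heated stepwise from 25 °C to 100 °C at 0.6 °C/min. Tm read from dye fluorescence. Shift in Tm of the ligand complex compared with the native protein Tm.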

SMILES	cytotoxicity at 72 h, 100 µM [1] [%]	pIC50 [2]	MIC [3] [µM]	pIC50 (DNA gyrase subunit B)	inhibition [4] [%]	Tm [5] [°C]
CCOC(=O)c1cc2cc(N3CCN(C(=S)NCc4ccccc4)CC3)ccc2o1	45.8	5.04	33.9 (≈ 14.4 µg/mL)	4.69		
CCOC(=O)c1cc2cc(N3CCN(C(=S)Nc4ccc([N+](=O)[O-])cc4)CC3)ccc2o1	25.8	4.98	62.6 (≈ 28.4 µg/mL)	4.89	> 60	
CC(=O)c1ccc(NC(=S)N2CCN(c3nsc4ccccc34)CC2)cc1	40.7	5.08	13.8 (≈ 5.48 µg/mL)	4.96		
O=[N+]([O-])c1ccc(NC(=S)N2CCN(c3nsc4ccccc34)CC2)cc1	27.6	6.08	13.7 (≈ 5.48 µg/mL)	5.74	> 60	
CCOC(=O)c1cc2cc(N3CCN(C(=O)NCc4ccccc4)CC3)ccc2o1	40.9	5.51	35.5 (≈ 14.4 µg/mL)	5.36	> 60	
CCOC(=O)c1cc2cc(N3CCN(C(=O)NCc4ccc(Cl)cc4)CC3)ccc2o1	21.6	5.79	64.6 (≈ 28.6 µg/mL)	5.53	> 60	
COc1ccc(NC(=S)N2CCN(c3nsc4ccccc34)CC2)cc1	19	5.98	3.54 (≈ 1.36 µg/mL)	5.54	> 60	
CCOC(=O)c1cc2cc(N3CCN(C(=O)Nc4ccc([N+](=O)[O-])cc4)CC3)ccc2o1	19.6	5.53	16.3 (≈ 7.15 µg/mL)	5.29	> 60	
S=C(NCc1ccccc1)N1CCN(c2nsc3ccccc23)CC1	19.1	< 4.60	14.7 (≈ 5.42 µg/mL)	4.34		
CCOC(=O)c1cc2cc(N3CCN(C(=O)Nc4ccc(OC)cc4)CC3)ccc2o1	19.9	5.13	4.24 (≈ 1.8 µg/mL)	5.09	> 60	
CC(=O)c1ccc(NC(=O)N2CCN(c3nsc4ccccc34)CC2)cc1	20.2	5.02	28.7 (≈ 10.9 µg/mL)	4.53		
CCOC(=O)c1cc2cc(N3CCN(C(=S)Nc4ccccc4)CC3)ccc2o1	22.9	5.14	35.3 (≈ 14.4 µg/mL)	4.81		
CC[C@@H](CO)NCCN[C@@H](CC)CO [ETHAMBUTOL]			0.66 (≈ 0.135 µg/mL)			
O=C(Nc1ccc(Cl)cc1)N1CCN(c2nsc3ccccc23)CC1	20.3	6.38	3.44 (≈ 1.28 µg/mL)	5.75	> 60	46.1
O=C(Nc1ccccc1)N1CCN(c2nsc3ccccc23)CC1	27	5.34	68.9 (≈ 23.3 µg/mL)	4.70		
CC1COc2c(N3CCN(C)CC3)c(F)cc3c(=O)c(C(=O)O)cn1c23 (stereo not given) [OFLOXACIN]			2.16 (≈ 0.781 µg/mL)			

SMILES	cytotoxicity at 72 h, 100 µM [1] [%]	pIC50 [2]	MIC [3] [µM]	pIC50 (DNA gyrase subunit B)	inhibition [4] [%]	Tm [5] [°C]
S=C(NCc1ccc(Cl)cc1)N1CCN(c2nsc3ccccc23)CC1	25.9	5.36	6.82 (≈ 2.75 µg/mL)	4.95		
CCOC(=O)c1cc2cc(N3CCN(C(=S)Nc4ccc(OC)cc4)CC3)ccc2o1	20.6	4.70	16.2 (≈ 7.14 µg/mL)	4.61		
CCOC(=O)c1cc2cc(N3CCN(C(=S)Nc4ccc(C(C)=O)cc4)CC3)ccc2o1	21.2	4.77	31.5 (≈ 14.2 µg/mL)	4.56		
CCOC(=O)c1cc2cc(N3CCN(C(=O)Nc4ccccc4)CC3)ccc2o1	21.3	5.15	92.6 (≈ 36.4 µg/mL)	4.77		
O=C(NCc1ccccc1)N1CCN(c2nsc3ccccc23)CC1	30.2	5.93	1.9 (≈ 0.67 µg/mL)	5.63	> 60	
NNC(=O)c1ccncc1 [ISONIAZID]			0.66 (≈ 0.0905 µg/mL)			
CO[C@H]1/C=C/O[C@@]2(C)Oc3c(C)c(O)c4c(O)c(c(/C=N/N5CCN(C)CC5)c(O)c4c3C2=O)NC(=O)/C(C)=C\C=C\[C@H](C)[C@H](O)[C@@H](C)[C@@H](O)[C@@H](C)[C@H](OC(C)=O)[C@@H]1C [RIFAMPIN]			0.23 (≈ 0.189 µg/mL)			
CCOC(=O)c1cc2cc(N3CCN(C(=S)NCc4ccc(Cl)cc4)CC3)ccc2o1	41.5	4.95	62 (≈ 28.4 µg/mL)	4.52		
CCOC(=O)c1cc2cc(N3CCN(C(=O)Nc4ccc(Cl)cc4)CC3)ccc2o1	19.2	4.74	16.8 (≈ 7.17 µg/mL)	4.68		
S=C(Nc1ccc(Cl)cc1)N1CCN(c2nsc3ccccc23)CC1	44.2	5.38	3.51 (≈ 1.37 µg/mL)	5.03	> 60	
O=C(Nc1ccc([N+](=O)[O-])cc1)N1CCN(c2nsc3ccccc23)CC1	20.9	4.91	28.5 (≈ 10.9 µg/mL)	4.57		
CCOC(=O)c1cc2cc(N3CCN(C(=S)Nc4ccc(Cl)cc4)CC3)ccc2o1	30	4.88	16.1 (≈ 7.13 µg/mL)	4.45		
S=C(Nc1ccccc1)N1CCN(c2nsc3ccccc23)CC1	39.3	5.41	15.2 (≈ 5.4 µg/mL)	5.04	> 60	
COc1ccc(NC(=O)N2CCN(c3nsc4ccccc34)CC2)cc1	37.6	4.91	14.7 (≈ 5.42 µg/mL)	4.58		
O=C(NCc1ccc(Cl)cc1)N1CCN(c2nsc3ccccc23)CC1	29.1	5.45	14.1 (≈ 5.46 µg/mL)	5.16	> 60	
CCOC(=O)c1cc2cc(N3CCN(C(=O)Nc4ccc(C(C)=O)cc4)CC3)ccc2o1	21.6	5.45	83.5 (≈ 36.4 µg/mL)	5.10	> 60	
